ChEMBL document CHEMBL1287754, “28-nor-oleanane-type triterpene saponins from Camellia japonica and their inhibitory activity on LPS-induced NO production in macrophage RAW264.7 cells” (Bioorg Med Chem Lett, 2010)

How the values were obtained:
RAW264.7 [1] = test: Antiinflammatory activity in mouse RAW264.7 cells assessed as inhibition of LPS-induced nitric oxide production after 24 hrs by Griess reaction; assay type: functional, cell-based; conditions: RAW264.7, 24 h
Outline: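 LPS-stimulated RAW264.7 macrophages; nitrite, the stable NO metabolite, quantified by Griess reaction in harvested culture medium. IC50 is the molar concentration giving 50% inhibition of NO production relative to vehicle control.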

RAW264.7 [2] = test: Cytotoxicity against mouse RAW264.7 cells assessed as cell viability at 50 uM after 24 hrs by MTT assay; assay type: cell-based; conditions: raw264.7, 24 h
RAW264.7 [3] = test: Cytotoxicity against LPS-stimulated mouse RAW264.7 cells assessed as cell viability at 50 uM after 24 hrs by MTT assay; assay type: cell-based; conditions: raw264.7, 24 h

Row | IC50 (RAW264.7 [1]) | Structure (SMILES) | Activity (RAW264.7 [2]) | Activity (RAW264.7 [3])
1 | 0.022 µM | CC1CCN=C(N)S1 (centres undefined) | – | –
2 | 9.59 µM | CC1(C)CC[C@]2(O)C(=O)C[C@]3(C)C(=CC[C@@H]4[C@@]5(C)CC[C@H](O[C@@H]6O[C@H](C(=O)O)[C@@H](O)[C@H](O[C@@H]7O[C@H](CO)[C@H](O)[C@H](O)[C@H]7O[C@@H]7O[C@H](CO)[C@@H](O)[C@H](O)[C@H]7O)[C@H]6O[C@H]6O[C@@H](CO)[C@@H](O)[C@@H](O)[C@@H]6O)C(C)(C)C5CC[C@]43C)[C@@H]2C1 (some centres undefined) [CAMELLIOSIDE A] | Non-toxic | Non-toxic
3 | 18.2 µM | CC1(C)CC[C@]2(O)C(=O)C[C@]3(C)C(=CC[C@@H]4[C@@]5(C)CC[C@H](O[C@@H]6O[C@H](C(=O)O)[C@@H](O)[C@H](O[C@@H]7O[C@H](CO)[C@H](O)[C@H](O)[C@H]7O[C@@H]7OC[C@@H](O)[C@H](O)[C@H]7O)[C@H]6O[C@H]6O[C@@H](CO)[C@@H](O)[C@@H](O)[C@@H]6O)C(C)(C)C5CC[C@]43C)[C@@H]2C1 (some centres undefined) [CAMELLIOSIDE E] | Non-toxic | Non-toxic
4 | 11.5 µM | CC(=O)O[C@H]1[C@@H](O)[C@H](O)[C@@H](O[C@H]2[C@H](O[C@H]3CC[C@@]4(C)C(CC[C@]5(C)[C@@H]4CC=C4[C@@H]6CC(C)(C)CC[C@]6(O)C(=O)C[C@]45C)C3(C)C)O[C@H](C(=O)O)[C@@H](O)[C@@H]2O[C@@H]2O[C@H](CO)[C@H](O)[C@H](O)[C@H]2O[C@@H]2OC[C@@H](O)[C@H](O)[C@H]2O)O[C@H]1CO (some centres undefined) [CAMELLIOSIDE F] | Non-toxic | Non-toxic
5 | 5.16 µM | COC(=O)[C@H]1O[C@@H](O[C@H]2CC[C@@]3(C)C(CC[C@]4(C)[C@@H]3CC=C3[C@@H]5CC(C)(C)CC[C@]5(O)C(=O)C[C@]34C)C2(C)C)[C@H](O[C@H]2O[C@@H](CO)[C@@H](O)[C@@H](O)[C@@H]2O)[C@@H](O[C@@H]2O[C@H](CO)[C@H](O)[C@H](O)[C@H]2O[C@@H]2OC[C@@H](O)[C@H](O)[C@H]2O)[C@@H]1O (some centres undefined) [CAMELLIOSIDE G] | Non-toxic | Non-toxic
6 | 15.9 µM | COC(=O)[C@H]1O[C@@H](O[C@H]2CC[C@@]3(C)C(CC[C@]4(C)[C@@H]3CC=C3C5=C(CCC(C)(C)C5)C(=O)C[C@]34C)C2(C)C)[C@H](O[C@H]2O[C@@H](CO)[C@@H](O)[C@@H](O)[C@@H]2O)[C@@H](O[C@@H]2O[C@H](CO)[C@H](O)[C@H](O)[C@H]2O[C@@H]2OC[C@@H](O)[C@H](O)[C@H]2O)[C@@H]1O (some centres undefined) [CAMELLIOSIDE H] | Non-toxic | Non-toxic
7 | 4.96 µM | CC(=O)O[C@H]1[C@@H](O)[C@H](O)[C@@H](O[C@H]2[C@H](O[C@H]3CC[C@@]4(C)C(CC[C@]5(C)[C@@H]4CC=C4[C@@H]6CC(C)(C)CC[C@]6(O)C(=O)C[C@]45C)C3(C)C)O[C@H](C(=O)O)[C@@H](O)[C@@H]2O[C@@H]2O[C@H](CO)[C@H](O)[C@H](O)[C@H]2O[C@@H]2O[C@H](CO)[C@@H](O)[C@H](O)[C@H]2O)O[C@H]1CO (some centres undefined) [CAMELLIOSIDE] | Non-toxic | Non-toxic
